The list is not random: actives were taken first. Their share in the collection is about 2.4%.
SR-BI HDL uptake: mouse SR-BI HDL lipid transfer inhibition | Q61009 | ldlA[mSR-BI] CHO cells, DiI-HDL uptake fluorescence, 3 h | inhibition, % at 12.5 µM | 320,000 compounds, 0.96% hits | AID 488896;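 active = mean replicate inhibition of at least 70% and a set share of replicates each scoring 70 or more; inconclusive = meets just one of the two criteria; inactive = fails both criteria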;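 also: 0% = median of neutral control wells and 100% = median of positive control wells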
Target sequence (Q61009 whole entry, looked up): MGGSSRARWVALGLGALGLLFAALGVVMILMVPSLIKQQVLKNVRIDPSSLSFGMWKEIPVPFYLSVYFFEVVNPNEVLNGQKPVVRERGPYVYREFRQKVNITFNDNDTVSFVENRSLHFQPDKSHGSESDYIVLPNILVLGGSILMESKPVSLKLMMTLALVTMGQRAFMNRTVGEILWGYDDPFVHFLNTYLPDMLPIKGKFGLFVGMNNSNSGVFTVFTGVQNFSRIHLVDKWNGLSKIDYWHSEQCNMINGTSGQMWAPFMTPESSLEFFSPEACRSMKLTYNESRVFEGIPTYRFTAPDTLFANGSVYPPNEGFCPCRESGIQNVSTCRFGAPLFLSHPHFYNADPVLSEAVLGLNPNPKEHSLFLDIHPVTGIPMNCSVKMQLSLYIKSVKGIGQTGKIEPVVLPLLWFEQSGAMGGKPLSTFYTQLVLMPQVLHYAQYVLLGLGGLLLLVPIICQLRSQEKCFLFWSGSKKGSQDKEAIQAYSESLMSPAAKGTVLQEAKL
Insulin prom up: MIN6 insulin promoter up-regulation; MIN6 insulin promoter-GFP reporter, high-content imaging; stronger effect = higher value; z-score at 5 µM; 190,000 compounds, 0.3% hits;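 active = z-score above 3 at 5 µM with at least 500 cells counted in the well; inconclusive = wells under 500 cells, flagged as cytotoxic or low count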
HTR2A ag: activates the mouse 5-HT2A serotonin receptor; P35363; CHO-K1 mHTR2A beta-arrestin complementation, luminescence; percent of 30 µM serotonin response; activation, % at 7.6 µM; 360,000 compounds, 0.66% hits; AID 624169;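 active = activation above a run cutoff, the mean activation of all tested compounds plus 3 SD, cut at about 14% in these data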;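 also: 0% = plate median of compound wells and 100% = 30 µM serotonin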
Calb FLC: affects C. albicans growth with fluconazole | C. albicans CaCi-2 + fluconazole, Alamar Blue growth, 48 h | growth inhibition, % (concentration not given with the values) | 300,000 compounds, 0.57% hits;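 active = growth inhibition above about 58% in most replicates, limit read from the data, passing the limit was not always enough; inconclusive = exactly half the replicates above a set limit; inactive = most replicates below a set limit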;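 also: all wells also contain fluconazole at 8 µg/ml as a sub-toxic cotreatment; 0% = median of DMSO wells and 100% = median of geldanamycin control wells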
beta cell repl: inducers of beta-cell replication in MIN6 cells | MIN6 cells proliferation, ATPlite luminescence, 48 h; cells starved in 0.2% serum; 100% = growth in 10% serum | proliferation, % at 10 µM | 330,000 compounds, 0.29% hits | AID 2380;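 active = compounds whose signal lies at least 3.5 SD above the mean of all wells on their plate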;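 also: 0% = DMSO-treated cells in low-serum medium and 100% = 10% serum control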
SR-BI uptake up: enhances SR-BI lipid uptake from DiI-HDL; activation, % at 12.5 µM; 320,000 compounds, 0.096% hits; CHO ldlA[mSR-BI] cells, DiI-HDL uptake fluorescence, 3 h; 100 = double the neutral-control signal;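 active = mean replicate activation of at least 60% and every replicate at or above 60%; inconclusive = mean or all-replicate condition met, but not both; inactive = mean below 60% and not all replicates reaching 60%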;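 also: 0% = median plate neutral-control signal and 100% = twice that signal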
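system = CHO ldlA[mSR-BI] cells, LDL receptor-null, SR-BI overexpressing | medium = Ham's F12 with 0.5% BSA, HEPES 25 mM, pH 7.4 | probe or stimulus = DiI-HDL 10 µg/mL | compound dosing = single-point compound dose | incubation = compound exposure 3 h, 37 °C | technique = DiI fluorescence, bottom read | read-out = cell-associated DiI fluorescence as measure of HDL uptake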
* marks the source's active call; other numbers are inactive results; u = inconclusive; x = no result shown.

SMILES	SR-BI HDL uptake	Insulin prom up	HTR2A ag	Calb FLC	beta cell repl	SR-BI uptake up
CCN1CCN(c2ccc(NC(=O)c3cccc(S(=O)(=O)N4CCCC4)c3)cc2)CC1	-21.9	x	8.8	x	-1.1	21.9
CCOC(=O)c1c2c(n(C)c1C)C(=O)C(=O)c1ccc(Br)cc1-2	50.9	x	-2.1	-33.0	-5.9	-50.9
O=C(Oc1cc2oc(=O)cc(-c3ccccc3)c2cc1Cl)C1CCCCC1	-18.8	0.56	0.3	76.8*	4.0	18.8
CN(C)S(=O)(=O)N1CCN(c2ccc([N+](=O)[O-])c(NC3CC3)c2)CC1	53.7	0.64	-1.1	31.0	6.0	-53.7
CC(C)COCc1ccc(O)c2ncccc12	-19.4	-2.28	-1.9	98.2*	-5.2	19.4
COc1ccc(-c2nc(NC(=O)c3[nH]c(C)c(C(C)=O)c3C)sc2C)cc1	76.3*	-1.24	-5.2	16.4	-6.5	-76.3
COc1ccccc1Nc1nc(-c2sc(NC(=O)C(C)(C)C)nc2C)cs1	84.6*	-2.52	-1.3	3.7	-5.8	-84.6
CC(Nc1ccc(Cl)cc1)c1cc(Cl)ccc1O (configuration not stated)	-373.1	x	-2.4	-2.5	1.5	373.1*
COc1ccc(NC(=O)C2c3ccccc3OCC(=O)N2Cc2ccco2)cc1 (configuration not stated)	x	x	2.5	x	x	x
COc1ccc(CN2C(=O)C(CC(=O)NCC3CCCCC3)CC(C(=O)N(C(C)C)C(C)C)=C2C)cc1 (configuration not stated)	x	x	-3.7	x	x	x
O=C(CCCCCN1C(=O)c2cccc3cccc(c23)C1=O)N1CCOCC1	-36.2	-0.4	-2.4	107.5*	-0.2	36.3
Cc1ccc(NS(=O)(=O)c2c(C)noc2C)cc1	x	x	-2.9	7.9	-5.1	x
C=CCc1cccc(OC)c1OCCOCCn1ccnc1	-13.8	0.02	-0.6	-3.7	1.3	13.8
COc1ccc(/C=N/N2CCN(c3ccncc3S(=O)(=O)N3CCCCC3)CC2)cc1	1.9	0.02	0.4	5.4	1.2	-1.9
Cc1ccc(C)c2sc(NC(=O)c3ccc(N4C(=O)CCC4=O)cc3)nc12	78.9*	0.03	6.6	5.2	-2.3	-78.9
O=C(Oc1cc2oc(=O)c3c(c2cc1Cl)CCCC3)c1cccs1	10.4	-0.25	3.8	94.8*	-3.5	-10.4
COc1ccc(NC(=O)c2ccccc2NS(C)(=O)=O)cc1OC	-10.1	x	0.8	-5.7	-5.0	10.1
O=C(CCn1nc(-c2ccc(Cl)cc2)ccc1=O)NCCCN1CCCCCC1	73.4*	-0.9	0.7	4.2	1.4	-73.4
Cc1ccc(-c2cc(C(=O)N/N=C/c3c(C)nn(-c4ccccc4)c3C)[nH]n2)cc1	77.8*	0.2	-1.1	-2.8	x	-77.8
COc1cccc(-c2nnc(NC(=O)c3ccc4ncsc4c3)o2)c1	-14.7	-0.25	-2.4	107.0*	-6.9	14.7
CSc1nsc(/C=C/Nc2ccc(C)cc2)c1C#N	25.0	3.5*	3.3	-0.9	-4.2	-25.0
COc1ccc(C)cc1Nc1n[n+](-c2ccccc2)c(-c2ccc(OC)c(OC)c2OC)s1	37.2	x	-4.6	91.5*	-8.1	-37.2
O=C(NCc1cccs1)c1csc(COCCO)n1	x	x	4.6	x	x	x
NC(=S)n1[nH]c(-c2ccc([N+](=O)[O-])cc2)c(N=Nc2ccc(Cl)cc2)c1=O	103.8*	-5.03	1.3	x	x	-103.8
Clc1c(Cl)c(Cl)c2n[nH]nc2c1Cl	6.1	0.26	18.1*	44.9	-3.1	-6.1
SMILES	SR-BI HDL uptake	Insulin prom up	HTR2A ag	Calb FLC	beta cell repl	SR-BI uptake up
CC(=O)c1sc(NC(=O)CCS(=O)(=O)c2ccccc2)nc1C	10.3	x	7.6	85.5*	-6.2	-10.3
CCOC(=O)C1=C(C)N(c2ccc(C)c(C)c2)C(=O)/C1=C\c1ccco1	38.1	-0.58	-3.7	2.4	-6.2	-38.1
O=C(N/N=C\c1cn(-c2ccccc2)nc1-c1ccccc1)c1ccc(Br)o1	55.0	3.24*	-0.2	-0.6	-4.1	-55.0
Cc1cccc(OCc2n(CC(=O)OC3CC(C)CCC3C(C)C)c3ccccc3[n+]2C)c1 (configuration not stated)	-10.9	-2.52	-7.3	102.1*	-5.4	10.9
Cn1c(=O)cc(OCCCC(=O)Nc2cccnc2)c2ccccc21	-27.9	0.32	3.7	110.9*	-0.5	27.9
O=C(COc1ccc(Cl)cc1)Nc1ncc([N+](=O)[O-])s1	14.5	-0.63	0.8	97.6*	x	-14.5
CC(C)c1c(O)ccc2c1CC[C@H]1C(C)(C)CCC[C@]21C	11.1	x	45.1*	x	x	-11.1
O=C(CCCCCN1C(=O)c2ccccc2C1=O)Oc1ccc2c3c(c(=O)oc2c1)CCC3	-21.3	0.46	8.6	2.5	0.0	21.3
CC(C)c1cc(C(=O)Nc2cc(Cl)ccc2O)no1	-4.6	1.9	3.6	-10.5	-3.2	4.6
COc1cc(NC(=O)c2cc(OC)c(OC)c(OC)c2)c2ncccc2c1	55.6	x	4.3	x	x	-55.6
O=C(CSc1ccc(Cl)cc1)Nc1nnc(-c2ccco2)o1	-7.7	x	-3.6	84.5*	-5.4	7.7
CC(CC(=O)Nc1ncc([N+](=O)[O-])s1)c1ccccc1 (configuration not stated)	-9.3	-0.32	11.7	92.2*	-4.8	9.3
C=CCOC(=O)C(C#N)c1nc2ccccc2nc1N1CCN(Cc2ccccc2)CC1 (configuration not stated)	84.4*	-0.94	-8.7	13.5	-3.5	-84.4
COc1cccc(C(=O)Oc2c(Br)cc(Br)cc2/C=N/NC(=O)c2cc(C)[nH]n2)c1	102.9*	-0.78	-10.2	-6.7	-6.1	-102.9
O=C(Nc1nnc(C2CC2)o1)c1ccc(S(=O)(=O)N2CCCc3ccccc32)cc1	-2.8	-0.06	-5.2	u	-5.3	2.8
CN(C)CCCNc1cc(C(C)(C)C)nc2c(-c3ccc(Cl)cc3)cnn12	24.1	-0.29	-8.5	95.5*	-6.4	-24.1
Cc1cc(C)n(-c2nc(SCCN(C)C)c3c4c(sc3n2)CCCC4)n1	15.0	-2.12	-4.6	78.8*	-6.3	-15.0
COc1ccc(CCNC(=O)/C=C/c2ccco2)cc1OC	14.4	x	4.8	19.6	-4.2	-14.4
CCOc1ccc(NC(=O)CN2CCN(CC(=O)Nc3ccccc3OC)CC2)cc1	78.2*	x	4.0	-1.8	-1.7	-78.2
Cn1nc(OC(=O)Nc2ccc(F)cc2)cc1C(F)(F)F	-22.2	-0.06	2.5	12.0	-1.1	22.2
CCNc1sc(C(=O)c2cccs2)c(N)c1C#N	x	0.2	0.7	18.7	-2.1	x
COc1cc(OC)cc(C(=O)NC2CCN(Cc3nnnn3Cc3ccc(F)cc3)CC2)c1	43.9	-0.06	3.4	116.4*	-4.5	-43.9
O=C(NCCc1cccc(Cl)c1)c1ccc(OC2CCN(Cc3ccccn3)CC2)cc1	52.2	x	-7.2	-7.2	-1.8	-52.2
